Measured values published in ChEMBL document CHEMBL3102784, “Salicylanilide diethyl phosphates: synthesis, antimicrobial activity and cytotoxicity” (Bioorg Med Chem, 2014).
≈ marks a conversion by molar mass, not a printed value. Calls of active or inactive are those of the source. No cut-off for these calls is given here.

Experiments:
Mycobacterium kansasii [1] = assay: Antimycobacterial activity against Mycobacterium kansasii 6509/96 after 14 days; format: functional; conditions: 6509/96, 336 h
How it was run: (§1)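 Micromethod MIC in Šula's semisynthetic medium at 37 °C. Compounds added in DMSO at 1000 down to 0.032 µmol/L. Isoniazid standard in sterile water at 0.5–250 µmol/L. Inocula: H37Rv 10^3, M. avium 10^5, M. kansasii 10^4. Read at 14 and 21 d, plus 7 d for M. kansasii.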

Aspergillus fumigatus [2] = assay: Antifungal activity against Aspergillus fumigatus 231 after 48 hrs by broth microdilution method; format: functional; conditions: Aspergillus fumigatus, 231, 48 h
How it was run: (§2)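 Broth microdilution in RPMI 1640 with glutamine, fluconazole as reference. For yeasts, MIC is ≥80% growth reduction (IC80) versus control. For filamentous fungi, the value is expressed as IC50. Readings at 24 and 48 h.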

Mycobacterium kansasii [3] = assay: Antimycobacterial activity against Mycobacterium kansasii My 235/80 after 14 days; format: functional; conditions: My 235/80, 336 h; how it was run: as §1
Lichtheimia corymbifera [4] = assay: Antifungal activity against Absidia corymbifera 272 after 48 hrs by broth microdilution method; format: functional; conditions: Lichtheimia corymbifera, 272, 48 h; how it was run: as §2
Enterococcus sp. = assay: Antibacterial activity against Enterococcus sp. J 14365/08 at 500 micromol/L after 24 to 48 hrs by broth microdilution method; format: functional, organism-based
How it was run: (§3)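 Broth microdilution in Mueller–Hinton broth, compounds dissolved in DMSO, tested over a dilution series from 500 downward. MIC taken as ≥95% growth reduction (IC95) versus drug-free control. Benzylpenicillin comparator. Readings at 24 and 48 h.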

Mycobacterium avium [5] = assay: Antimycobacterial activity against isoniazid, rifampicin, ethambutol and ofloxacin-resistant Mycobacterium avium My 330/88 after 21 days; format: functional; conditions: My 330/88, 504 h; how it was run: as §1
Mycobacterium kansasii [6] = assay: Antimycobacterial activity against Mycobacterium kansasii My 235/80 after 7 days; format: functional; conditions: My 235/80, 168 h; how it was run: as §1
Candida tropicalis = assay: Antifungal activity against Candida tropicalis 156 at 500 micromol/L after 24 to 48 hrs by broth microdilution method; format: functional, organism-based; how it was run: as §2
Lichtheimia corymbifera [7] = assay: Antifungal activity against Absidia corymbifera 272 after 24 hrs by broth microdilution method; format: functional; conditions: Lichtheimia corymbifera, 272, 24 h; how it was run: as §2
Nakaseomyces glabratus = assay: Antifungal activity against Candida glabrata 20/I at 500 micromol/L after 24 to 48 hrs by broth microdilution method; format: functional, organism-based; how it was run: as §2
HepG2 = assay: Cytotoxicity against human HepG2 cells after 24 hrs by CellTiter assay; format: cell-based; conditions: HepG2, 24 h
How it was run: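 HepG2 cells (passage 27–33) in MEM with 10% FBS, L-glutamine and NEAA, seeded at 1×10^4 per well. Treated next day with compounds at 0.1–100 µM (or 0.1–25 µmol/L), triplicates, <1% DMSO, for 24 h at 37 °C, 5% CO2. MTS reagent added for 2 h, absorbance read at 490 nm. IC50 taken against untreated (100%) and 10% DMSO (0%) controls.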

Staphylococcus aureus [8] = assay: Antibacterial activity against Staphylococcus aureus CCM 4516/08 after 24 hrs by broth microdilution method; format: functional; conditions: CCM 4516/08, 24 h; how it was run: as §3
[9] = tested on: Mycobacterium tuberculosis; assay: Antimycobacterial activity against Mycobacterium tuberculosis H37Rv My 331/88 after 21 days; format: functional; conditions: H37Rv My 331/88, 504 h; how it was run: as §1
Escherichia coli = assay: Antibacterial activity against Escherichia coli CCM 4517 at 500 micromol/L after 24 to 48 hrs by broth microdilution method; format: functional, organism-based; how it was run: as §3
Klebsiella pneumoniae [10] = assay: Antibacterial activity against Klebsiella pneumoniae D 11750/08 at 500 micromol/L after 24 to 48 hrs by broth microdilution method; format: functional, organism-based; how it was run: as §3
Candida albicans [11] = assay: Antifungal activity against Candida albicans ATCC 44859 after 48 hrs by broth microdilution method; format: functional; conditions: ATCC 44859, 48 h; how it was run: as §2
Aspergillus fumigatus [12] = assay: Antifungal activity against Aspergillus fumigatus 231 after 24 hrs by broth microdilution method; format: functional; conditions: Aspergillus fumigatus, 231, 24 h; how it was run: as §2
Mycobacterium kansasii [13] = assay: Antimycobacterial activity against Mycobacterium kansasii My 235/80 after 21 days; format: functional; conditions: My 235/80, 504 h; how it was run: as §1
Trichosporon asahii [14] = assay: Antifungal activity against Trichosporon asahii 1188 after 48 hrs by broth microdilution method; format: functional; conditions: Trichosporon asahii, 1188, 48 h; how it was run: as §2
Trichosporon asahii [15] = assay: Antifungal activity against Trichosporon asahii 1188 after 24 hrs by broth microdilution method; format: functional; conditions: Trichosporon asahii, 1188, 24 h; how it was run: as §2
Pichia kudriavzevii [16] = assay: Antifungal activity against Candida krusei E28 after 24 hrs by broth microdilution method; format: functional; conditions: E28, 24 h; how it was run: as §2
Klebsiella pneumoniae [17] = assay: Antibacterial activity against ESBL-positive Klebsiella pneumoniae J 14368/08 at 500 micromol/L after 24 to 48 hrs by broth microdilution method; format: functional, organism-based; how it was run: as §3
Mycobacterium kansasii [18] = assay: Antimycobacterial activity against Mycobacterium kansasii 6509/96 after 21 days; format: functional; conditions: 6509/96, 504 h; how it was run: as §1
[19] = tested on: Staphylococcus epidermidis; assay: Antibacterial activity against Staphylococcus epidermidis H 6966/08 after 24 hrs by broth microdilution method; format: functional; conditions: H 6966/08, 24 h; how it was run: as §3
Candida albicans [20] = assay: Antifungal activity against Candida albicans ATCC 44859 after 24 hrs by broth microdilution method; format: functional; conditions: ATCC 44859, 24 h; how it was run: as §2
Staphylococcus aureus [21] = assay: Antibacterial activity against methicillin-resistant Staphylococcus aureus H 5996/08 after 24 hrs by broth microdilution method; format: functional; conditions: H 5996/08, 24 h; how it was run: as §3
[22] = tested on: Trichophyton mentagrophytes; assay: Antifungal activity against Trichophyton mentagrophytes 445 after 72 hrs by broth microdilution method; format: functional; conditions: Trichophyton mentagrophytes, 445, 72 h
How it was run: (§4)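 Filamentous dermatophyte tested by broth microdilution in RPMI 1640 with glutamine, fluconazole as reference. Value expressed as IC50 relative to growth control. Read at 72 and 120 h.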

Mycobacterium avium [23] = assay: Antimycobacterial activity against isoniazid, rifampicin, ethambutol and ofloxacin-resistant Mycobacterium avium My 330/88 after 14 days; format: functional; conditions: My 330/88, 336 h; how it was run: as §1
[24] = tested on: Mycobacterium tuberculosis; assay: Antimycobacterial activity against Mycobacterium tuberculosis H37Rv My 331/88 after 14 days; format: functional; conditions: H37Rv My 331/88, 336 h; how it was run: as §1
Pseudomonas aeruginosa = assay: Antibacterial activity against Pseudomonas aeruginosa CCM 1961 at 500 micromol/L after 24 to 48 hrs by broth microdilution method; format: functional, organism-based; how it was run: as §3
Staphylococcus aureus [25] = assay: Antibacterial activity against Staphylococcus aureus CCM 4516/08 after 48 hrs by broth microdilution method; format: functional; conditions: CCM 4516/08, 48 h; how it was run: as §3
Pichia kudriavzevii [26] = assay: Antifungal activity against Candida krusei E28 after 48 hrs by broth microdilution method; format: functional; conditions: E28, 48 h; how it was run: as §2
Staphylococcus aureus [27] = assay: Antibacterial activity against methicillin-resistant Staphylococcus aureus H 5996/08 after 48 hrs by broth microdilution method; format: functional; conditions: H 5996/08, 48 h; how it was run: as §3
[28] = tested on: Trichophyton mentagrophytes; assay: Antifungal activity against Trichophyton mentagrophytes 445 after 120 hrs by broth microdilution method; format: functional; conditions: Trichophyton mentagrophytes, 445, 120 h; how it was run: as §4
Mycobacterium kansasii [29] = assay: Antimycobacterial activity against Mycobacterium kansasii 6509/96 after 7 days; format: functional; conditions: 6509/96, 168 h; how it was run: as §1
[30] = tested on: Staphylococcus epidermidis; assay: Antibacterial activity against Staphylococcus epidermidis H 6966/08 after 48 hrs by broth microdilution method; format: functional; conditions: H 6966/08, 48 h; how it was run: as §3

Compound: CCOP(=O)(OCC)Oc1ccc(Br)cc1C(=O)Nc1ccc(C(F)(F)F)cc1
- MIC (Mycobacterium kansasii [1]): 2 µM (≈ 0.992 µg/mL)
- MIC50 (Aspergillus fumigatus [2]): > 500 µM
- MIC (Mycobacterium kansasii [3]): 2 µM (≈ 0.992 µg/mL)
- MIC50 (Lichtheimia corymbifera [4]): > 500 µM
- Activity (Enterococcus sp.): inactive
- MIC (Mycobacterium avium [5]): 8 µM (≈ 3.97 µg/mL)
- MIC (Mycobacterium kansasii [6]): 1 µM (≈ 0.496 µg/mL)
- Activity (Candida tropicalis): inactive
- MIC50 (Lichtheimia corymbifera [7]): > 500 µM
- Activity (Nakaseomyces glabratus): inactive
- IC50 (HepG2): 1840 nM
- MIC95 (Staphylococcus aureus [8]): 15.6 µM (≈ 7.75 µg/mL)
- MIC [9]: 1 µM (≈ 0.496 µg/mL)
- Activity (Escherichia coli): inactive
- Activity (Klebsiella pneumoniae [10]): inactive
- MIC80 (Candida albicans [11]): > 500 µM
- MIC50 (Aspergillus fumigatus [12]): > 500 µM
- MIC (Mycobacterium kansasii [13]): 2 µM (≈ 0.992 µg/mL)
- MIC80 (Trichosporon asahii [14]): > 500 µM
- MIC80 (Trichosporon asahii [15]): > 500 µM
- MIC80 (Pichia kudriavzevii [16]): > 500 µM
- Activity (Klebsiella pneumoniae [17]): inactive
- MIC (Mycobacterium kansasii [18]): 2 µM (≈ 0.992 µg/mL)
- MIC95 [19]: 7.81 µM (≈ 3.88 µg/mL)
- MIC80 (Candida albicans [20]): > 500 µM
- MIC95 (Staphylococcus aureus [21]): 15.6 µM (≈ 7.75 µg/mL)
- MIC50 [22]: 250 µM (≈ 124 µg/mL)
- MIC (Mycobacterium avium [23]): 8 µM (≈ 3.97 µg/mL)
- MIC [24]: 1 µM (≈ 0.496 µg/mL)
- Activity (Pseudomonas aeruginosa): inactive
- MIC95 (Staphylococcus aureus [25]): 31.2 µM (≈ 15.5 µg/mL)
- MIC80 (Pichia kudriavzevii [26]): > 500 µM
- MIC95 (Staphylococcus aureus [27]): 15.6 µM (≈ 7.75 µg/mL)
- MIC50 [28]: 250 µM (≈ 124 µg/mL)
- MIC (Mycobacterium kansasii [29]): 2 µM (≈ 0.992 µg/mL)
- MIC95 [30]: 15.6 µM (≈ 7.75 µg/mL)
